High-throughput results (PubChem)
M1 antag – M1 muscarinic receptor (rat) antagonism; AID 628; CHO-M1 cells, Fluo-4 calcium, ACh EC80 antagonist mode; stronger effect = lower value; B-score at 10 µM; 3.4% of 64,000 active;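 active = calcium fluorescence response, raw or row-and-column corrected B-score, differing from the plate sample mean either way at a set confidence level, mostly lower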
SF-1 act – activators of human nuclear receptor SF-1. Q13285. CHO-K1 Gal4-SF-1 LBD luciferase reporter; % increase over DMSO SF-1-specific signal. activation, % at 10 µM. 1.9% of 65,000 active;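 active = activation above the mean activation of all tested compounds plus 3 SD, cut at about 50% in these data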
Target sequence (Q13285 whole entry, looked up, the tested form may be a part): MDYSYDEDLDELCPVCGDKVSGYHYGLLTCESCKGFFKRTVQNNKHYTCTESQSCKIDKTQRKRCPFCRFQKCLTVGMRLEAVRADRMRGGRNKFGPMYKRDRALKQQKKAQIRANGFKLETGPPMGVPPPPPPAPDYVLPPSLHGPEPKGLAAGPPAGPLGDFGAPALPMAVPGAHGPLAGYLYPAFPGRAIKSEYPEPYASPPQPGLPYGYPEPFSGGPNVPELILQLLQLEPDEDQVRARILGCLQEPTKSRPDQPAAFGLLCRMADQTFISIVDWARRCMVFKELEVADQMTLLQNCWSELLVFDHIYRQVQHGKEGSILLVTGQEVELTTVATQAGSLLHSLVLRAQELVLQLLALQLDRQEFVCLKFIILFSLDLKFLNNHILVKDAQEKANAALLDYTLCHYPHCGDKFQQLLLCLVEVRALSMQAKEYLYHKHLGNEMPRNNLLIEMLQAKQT
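Assay system: CHO-K1 cells co-transfected with Gal4 DBD–human SF-1 LBD, 5xGal4 luciferase reporter; doses: 10 µM only; incubation: 20 h compound exposure at 37 °C after 1 h cell settling; signal: luciferase light emission; evaluation: percent activation versus DMSO; repeats: one test per compound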
MT1-MMP txn act – MT1-MMP promoter transcription activation; HT1080 MT1-MMP promoter luciferase reporter, luminescence, overnight; stronger effect = higher value; activation factor at 10 µM; 0.16% of 86,000 active;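 active = activation factor of at least 2 for MT1-MMP transcription at 10 µM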
M1 agonist – activates the M1 muscarinic receptor; 3% of 64,000 active; B-score at 10 µM; CHO-M1 cells, Fluo-4 calcium fluorescence, agonist mode; stronger effect = higher value; AID 626;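 active = fluorescence rise, raw or as B-score row- and column-corrected plate score, outside the 99.7% band of its plate's samples, either direction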
RORa activator – RORA (human) activation; 1.5% of 65,000 active; CHO-K1 Gal4-RORA LBD luciferase reporter, luminescence; percent increase over mock-subtracted basal signal; activation, % at 10 µM; AID 560;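 active = activation above the mean of all tested compounds plus 3 SD, cut at about 49% in these data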;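 note: 0% = DMSO-treated RORA cells and 100% = added signal equal to DMSO minus mock-transfected cells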
M1 ag confirm – rat M1 muscarinic agonism, confirmation; CHO-M1 cells, Fluo-4 calcium fluorescence, agonist mode; actives lie on both sides; fluorescence change (max-min) at 10 µM; 19% of 1,700 active; shares compounds with M1 agonist;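 active = fluorescence change differs from the solvent-only DMSO control mean at a set confidence level in both duplicate runs; inconclusive = differs from solvent-only control mean in just one of two runs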;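 note: an EC20 dose of acetylcholine follows compound addition during the same imaging run; raw fluorescence intensity difference in instrument units with no normalization to controls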
M4 agonist ctr – counter-screen for M1 agonists: activity at rat M4 receptor; shares compounds with M1 agonist; fluorescence change (max-min) at 10 µM; CHO M4/Gqi5 cells, Fluo-4 calcium fluorescence, agonist mode; actives lie on both sides; 9% of 1,700 active;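 active = fluorescence change differing from the plate's solvent-only control wells at 99.7% confidence in both duplicates, whether higher or lower; inconclusive = differs from solvent controls in only one of two duplicates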
* marks the source's active call; other numbers are inactive results; ? = inconclusive; / = no result shown. The list is not random: actives were taken first. Their share in the collection is about 6.3%.

SMILES | M1 antag | SF-1 act | MT1-MMP txn act | M1 agonist | RORa activator | M1 ag confirm | M4 agonist ctr
O=C(O)c1ccc(-n2nnnc2Oc2cccc3cccnc23)cc1 | / | / | 1.1 | / | / | / | /
COc1ccccc1NC(=O)CN(Cc1ccco1)C(=O)c1ccc(-n2nc(C)cc2C)cc1 | 0.18 | 5 | 1.1 | 5.9* | -4 | -17 | ?
COc1ccccc1NC(=O)CN1CCN(CC(=O)Nc2cc(NC(C)=O)ccc2OC)CC1 | 0.068 | -7 | 1 | 3.7* | 2 | ? | -31
COC(=O)c1ccc(C(=O)OC)c(NC(=O)COC(=O)C23CC4CC(CC(O)(C4)C2)C3)c1 | -1.7 | 3 | 1.1 | 5.3* | -18 | -6.2 | -22
CC1CCCN(Cc2cccc(Oc3ccccc3)c2)C1 (configuration not stated) | / | / | 1.1 | / | / | / | /
COC(=O)c1ccc(C(NC(=O)OCc2ccccc2)/C(C)=C/[C@@H](C)C(=O)N2CCN(C)CC2)cc1 (some centres not stated) | / | / | 1.1 | / | / | / | /
O=C(CC1SC(=Nc2ccccc2)N(CCCO)C1=O)Nc1ccc(Cl)cc1 (configuration not stated) | -0.89 | 12 | 1 | 4.4* | 13 | -4.6 | ?
O=Cc1cn(CC(=O)N2CCOCC2)c2ccccc12 | / | / | 1 | / | / | / | /
CC(=O)c1ccc(NC(=O)N2CCN(c3cccc(Cl)c3)CC2)cc1 | -2.8* | 12 | 0.9 | 5.1* | -36 | ? | -28
Cc1cc(S(=O)(=O)NCC(=O)O)ccc1F | 0.24 | 12 | 1.1 | 5* | 3 | -12 | -17
O=C(CNS(=O)(=O)c1ccccc1)NCc1ccccn1 | -0.064 | -12 | 1.1 | -0.29 | -13 | / | /
COc1ccc(OC)c(N(CC(=O)Nc2cccnc2)S(=O)(=O)c2ccc(OC)c(OC)c2)c1 | -0.95 | -8 | 1.1 | 2.2* | -11 | -12 | ?
O=C(c1cc2ccccc2oc1=O)N1CCN(Cc2ccc3c(c2)OCO3)CC1 | -0.65 | 1 | 1 | 0.13 | -8 | / | /
COc1ccc(-c2noc(CN3CCN(c4ccccc4)CC3)n2)cc1 | 0.56 | -9 | 1.1 | -1 | -22 | / | /
Cc1ccc(N(Cc2ccccc2F)S(C)(=O)=O)cc1C | / | / | 1.1 | / | / | / | /
CCO/C(C)=N/n1c2nc3ccccc3nc2c2c(=O)n(C3CCCC3)c(C)nc21 | -0.5 | 33 | 0.9 | 9.4* | 31 | ? | -41
OC(COc1ccccc1Cl)CN1CCN(CC(O)COc2ccccc2Cl)CC1 (configuration not stated) | -0.49 | 18 | 1.1 | 5.2* | 15 | -13 | ?
COc1ccc(-c2nc(CN3CCCC(C(=O)NC4CCCC4)C3)c(C)o2)cc1 (configuration not stated) | / | / | 1.1 | / | / | / | /
O=C(N1CCCC1)n1c(Cc2ccccc2)nc2ccccc21 | 1.4 | 6 | 1.1 | 6.4* | 6 | ? | -82*
Cc1ccc(/C(O)=C2\C(=O)C(=O)N(CCCN(C)C)C2c2ccccn2)cc1 (configuration not stated) | -0.78 | 17 | 1.1 | 0.014 | -27 | / | /
Cc1ccccc1Cn1ccc(NC(=O)c2cnn3c(C(F)(F)F)cc(-c4ccco4)nc23)n1 | -2.7* | -20 | 1.2 | 9.2* | 2 | ? | ?
Cc1ccc(C(=O)C2=C(O)C(=O)N(c3ncccn3)C2c2cccc(Cl)c2)o1 (configuration not stated) | 0.19 | -10 | 1 | 0.15 | -5 | / | /
Cc1ccc(NC(=O)C2CCN(S(=O)(=O)c3cccc4cccnc34)CC2)nc1 | 0.41 | 15 | 1.1 | 0.68 | 6 | / | /
Nc1nc(NC(=O)c2ccco2)nn1-c1ccccc1 | 0.085 | 29 | 1.5 | 0.18 | 1 | / | /
CCOC(=O)c1nnn(-c2nonc2N)c1CN1CCc2ccccc2C1 | 0.22 | 3 | 1.2 | -2.7* | 1 | -27* | ?
COc1cccc(N2CCN(c3c4c(nc5ncnn35)CCC4)CC2)c1 | 0.16 | -15 | 1.1 | 6.7* | -6 | -1.9 | -45
COc1ccc(-c2noc(-c3ccccc3C(=O)NCc3ccco3)n2)cc1OC | -0.24 | -7 | 1.3 | 4.7* | -19 | -15 | -27
CC1Cc2ccccc2N1S(=O)(=O)c1cccc2nsnc12 (configuration not stated) | 0.83 | -8 | / | 0.73 | -14 | / | /
